The source of these data is ChEMBL document CHEMBL3112446, “Discovery and optimization of a new class of pyruvate kinase inhibitors as potential therapeutics for the treatment of methicillin-resistant Staphylococcus aureus infections” (Bioorg Med Chem, 2014).

Molecules are shown by their SMILES. In brackets after ≈: the same amount, converted by molar mass. Activity calls are given as the source filed them. The calls are words filed in the database; no cut-off is given here.

By MIC is commonly meant the lowest concentration found to suppress growth. In general, inhibition refers to how much of the control response was suppressed. The low end stands for a weak effect, the high end for a strong effect. The IC50 is the point on the concentration scale where inhibition reaches its midpoint.

Data set [1] concerns Staphylococcus aureus. The experiment in a line: Ratio of MIC90 for Staphylococcus aureus ATCC 29213 in presence of efflux inhibitor verapamil to MIC90 for Staphylococcus aureus ATCC 29213 in absence of efflux inhibitor verapamil. Type of data set: functional. Summed up:
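S. aureus ATCC 29213 broth microdilution in 96-well format, run in parallel in CAMHB with and without verapamil (200 mg/L, sub-inhibitory). Compounds were twofold serially diluted in DMSO and added to ~2.5 × 10^5 CFU/ml. Plates were incubated 18–24 h at 37 °C and read at OD600, with inhibitor-only wells subtracted as background. MIC is the lowest concentration giving complete growth inhibition versus compound-free wells, in duplicate or triplicate. The ratio compares the MIC with verapamil to the MIC without.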

Data set [2] has as its system HEK293. Briefly: Cytotoxicity against HEK293 cells assessed as cell viability at 10 ug/ml. Type of data set: cell-based. As to conditions: human.
In data set [3] the test system is Staphylococcus aureus. The experiment in a line: Antibacterial activity against Staphylococcus aureus ATCC 29213 by two fold serial dilution method in presence of efflux inhibitor verapamil. Type of data set: functional. A digest of the protocol: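 S. aureus ATCC29213, 96-well twofold broth microdilution in CAMHB with verapamil 200 mg/L (sub-inhibitory) versus plain CAMHB. Incubated 18–24 h at 37 °C, OD600 read, compound-plus-medium background subtracted. MIC is the lowest concentration giving complete growth inhibition relative to compound-free wells.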

The subject of data set [4] is HEK293. The experiment in a line: Cytotoxicity against HEK293 cells assessed as cell viability at 100 ug/ml. Type of data set: cell-based. As to conditions: human.
Data set [5] has as its target Pyruvate kinase PKLR (Homo sapiens) (UniProt P30613). The experiment in a line: Inhibition human pyruvate kinase R at 10 uM. A digest of the protocol:
(§1)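 His-tagged recombinant human PK isoforms were used. Compounds were diluted in 100% DMSO and tested at 10 µM, the highest concentration tested. Values are percent inhibition of enzymatic activity.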

Data set [6] has as its system Staphylococcus aureus. The experiment in a line: Inhibition of methicillin-resistant Staphylococcus aureus pyruvate kinase at 10 uM. A digest of the protocol:
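His-tagged MRSA PK. Compounds diluted in 100% DMSO. Percent inhibition reported at the highest concentration tested, 10 µM.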

Data set [7] is described as follows: Inhibition of methicillin-resistant Staphylococcus aureus pyruvate kinase. The conditions noted are these: read-out: IC50. Summed up:
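His-tagged MRSA PK. Compounds diluted in 100% DMSO. IC50 calculated from a triplicate 15-point titration.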

Data set [8] deals with Pyruvate kinase PKM (Homo sapiens) (UniProt P14618). The experiment in a line: Inhibition human pyruvate kinase M1 at 10 uM. A digest of the protocol: as §1
Chain of Pyruvate kinase PKM (Homo sapiens) (P14618 2-531 limits assumed): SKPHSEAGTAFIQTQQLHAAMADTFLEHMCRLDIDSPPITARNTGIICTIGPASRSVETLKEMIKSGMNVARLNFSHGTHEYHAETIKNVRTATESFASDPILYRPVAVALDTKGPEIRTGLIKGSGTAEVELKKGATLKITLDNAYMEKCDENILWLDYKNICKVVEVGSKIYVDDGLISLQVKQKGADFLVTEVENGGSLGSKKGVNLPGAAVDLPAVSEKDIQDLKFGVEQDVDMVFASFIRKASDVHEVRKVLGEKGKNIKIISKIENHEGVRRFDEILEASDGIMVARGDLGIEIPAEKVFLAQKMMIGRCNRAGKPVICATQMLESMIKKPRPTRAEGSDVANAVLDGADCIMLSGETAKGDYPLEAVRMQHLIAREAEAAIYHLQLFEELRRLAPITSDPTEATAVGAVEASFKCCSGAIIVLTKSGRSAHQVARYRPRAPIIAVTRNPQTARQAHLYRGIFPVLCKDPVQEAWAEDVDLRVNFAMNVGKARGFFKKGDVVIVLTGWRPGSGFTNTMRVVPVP
The target in data set [9] is Pyruvate kinase PKLR (Homo sapiens) (UniProt P30613). The experiment in a line: Inhibition human pyruvate kinase L at 10 uM. A digest of the protocol:
as §1

In data set [10] the target is Pyruvate kinase PKM (Homo sapiens) (UniProt P14618). The experiment in a line: Inhibition human pyruvate kinase M2 at 10 uM. A digest of the protocol: as §1
The test system of data set [11] is HEK293. Briefly: Cytotoxicity against HEK293 cells assessed as cell viability at 1 ug/ml. Type of data set: cell-based. The conditions noted are these: human.
The test system of data set [12] is Staphylococcus aureus. Briefly: Bactericidal activity against Staphylococcus aureus harboring LAC Dpyk::ErmR mutant at 1.6 uM after 8 to 24 hrs. Type of data set: functional, organism-based. A digest of the protocol:
(§2)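 S. aureus LAC pyk::ErmR (pyk replaced by an ErmR cassette) and WT overnight cultures were washed twice in PBS and diluted to OD600 0.1 (~2.5 × 10^7 cfu/ml). Media were pre-warmed (37 °C) BHI or TSB without glucose plus 1% sodium pyruvate (TSB-G+P), ±1.6 µM inhibitor. Cultures grew at 37 °C, 250 rpm. Viable counts were taken by dilution plating on glucose-free TSA plus 1% pyruvate at 0, 8 and 24 h.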

For data set [13], the system named is Staphylococcus aureus. The experiment in a line: Antibacterial activity against methicillin-resistant Staphylococcus aureus MW2 by two fold serial dilution method. Type of data set: functional.
The test system of data set [14] is Staphylococcus aureus. The experiment in a line: Bacteriostatic activity against Staphylococcus aureus harboring LAC Dpyk::ErmR mutant in TSB-G+P medium at 1.6 uM after 8 to 24 hrs. Type of data set: functional, organism-based. A digest of the protocol: as §2
Data set [15] relates to Staphylococcus aureus. Briefly: Bacteriostatic activity against wild type Staphylococcus aureus at 1.6 uM after 8 to 24 hrs. Type of data set: functional, organism-based. A digest of the protocol:
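Washed overnight cultures were diluted to OD600 = 0.1 (~2.5 × 10^7 cfu/ml) in pre-warmed medium, either BHI or glucose-free TSB with 1% sodium pyruvate, ±1.6 µM compound. Grown at 37 °C with shaking at 250 rpm. Viable counts by dilution plating on glucose-free TSA with 1% pyruvate at 0, 8 and 24 h.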

Data set [16] has as its system Staphylococcus aureus. The experiment in a line: Bacteriostatic activity against Staphylococcus aureus harboring LAC Dpyk::ErmR mutant in Brain-Heart infusion broth medium at 1.6 uM after 8 to 24 hrs. Type of data set: functional, organism-based. Summed up:
as §2

Data set [17] has as its system Staphylococcus aureus. Briefly: Antibacterial activity against Staphylococcus aureus MRSA252. Type of data set: functional.
In data set [18] the test system is Staphylococcus aureus. Briefly: Antibacterial activity against Staphylococcus aureus […]. Type of data set: functional.

Chain of Pyruvate kinase PKLR (Homo sapiens) (P30613 whole entry, looked up, canonical isoform): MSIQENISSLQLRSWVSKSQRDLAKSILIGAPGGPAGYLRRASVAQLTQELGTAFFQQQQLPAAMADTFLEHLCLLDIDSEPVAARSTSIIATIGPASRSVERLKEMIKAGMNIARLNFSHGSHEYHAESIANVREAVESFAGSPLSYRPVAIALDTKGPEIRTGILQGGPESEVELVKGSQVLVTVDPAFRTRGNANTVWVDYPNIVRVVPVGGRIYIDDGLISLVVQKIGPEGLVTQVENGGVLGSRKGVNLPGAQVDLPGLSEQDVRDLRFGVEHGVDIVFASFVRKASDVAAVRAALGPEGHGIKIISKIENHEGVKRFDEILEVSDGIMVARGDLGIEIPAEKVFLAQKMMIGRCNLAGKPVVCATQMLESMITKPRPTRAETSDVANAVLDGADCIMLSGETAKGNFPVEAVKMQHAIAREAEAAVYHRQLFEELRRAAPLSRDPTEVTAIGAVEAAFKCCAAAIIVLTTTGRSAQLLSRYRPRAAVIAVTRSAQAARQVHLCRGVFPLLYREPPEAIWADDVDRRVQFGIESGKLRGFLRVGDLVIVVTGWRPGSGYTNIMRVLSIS

For `Brc1ccc2cc(-c3cc4ccc(Br)cc4[nH]3)[nH]c2c1`, the Ratio in data set [1] stood at 32. Besides, the Cell viability in data set [2] was 106%; in data set [4] it was 118%; in data set [11] it was 103%. Besides, the MIC in data set [3] is 0.5 µg/mL. For the same compound, the inhibition in data set [5] amounted to 18.3%; in data set [6] it was 84.9%; in data set [8], 10.3%; in data set [9] it was 7.9%; in [10], 0.1%. Besides, the IC50 in [7] amounted to 7 nM.
Take `Clc1ccc2[nH]c(-c3cc4ccc(Br)cc4[nH]3)cc2c1`: the outcome in [12] and in [14] was inactive. For the same compound, the MIC in data set [13] turned out to be 0.5 µg/mL (≈ 1.45 µM); in data set [3] it was 0.5 µg/mL. In addition, in data set [7], the IC50 is 2 nM. Further, the result in [15] and in [16] was Active.
Consider `Brc1cc2cc(-c3cc4cc(Br)c(Br)cc4[nH]3)[nH]c2cc1Br`, for which, in data set [1], the Ratio is listed as 4. Further, the MIC in data set [3] amounted to 16 µg/mL. Moreover, the inhibition in data set [5] is 20.7%; in data set [6], 97.6%; in data set [8] it was 11.1%; in [9] it was 8.2%; in data set [10], 2.3%. Besides, the concentration for half-maximal inhibition (IC50) in [7] was found to be 2 nM.
With `O=C1NC[C@@H](c2c[nH]c3cc(Br)ccc23)N[C@H]1c1c[nH]c2cc(Br)ccc12` (relative stereo) [CIS-3,4-DIHYDROHAMACANTHIN B], the minimum inhibitory concentration (MIC) in [17] and in data set [18] was 12.5 µg/mL (≈ 25.6 µM) each time. The IC50 in data set [7] came to 16 nM.
